Measurements taken from publication PMC2886590 (Journal of molecular biology, 2010).
Residue numbers refer to the chain shown, from its start. In names and notes the source's numbering stands.

B1: F1568A: MLL PHD3 point mutant (GST-PHD3 in vitro; engineered into full-length MLL in cells) (protein)
chain: KGNACPLCDKCYDDDDYESKMMQCGKCDRWVHSKCENLSDEMYEILSNLPESVAYTCVNCTER
modifications: left off: GST, end not stated, kept
B2: M1585A: "loss-of-function" MLL PHD3 point mutant (PHD3 in vitro; full-length MLL in cells) (protein)
chain: B1 chain with A4F, M21A
modifications: left off: GST, end not stated, kept
B3: Y1576A: MLL PHD3 finger point mutant, tested in vitro only (protein)
chain: B1 chain with A4F, Y12A
modifications: left off: GST, end not stated, kept
B4: D1592A: MLL PHD3 point mutant, acidic residue replaced with Ala (PHD3 in vitro; full-length MLL in cells) (protein)
chain: B1 chain with A4F, D28A
modifications: left off: GST, end not stated, kept
B5: W1594A: "loss-of-structure" MLL PHD3 point mutant (PHD3 in vitro; full-length MLL in cells) (protein)
chain: B1 chain with A4F, W30A
modifications: left off: GST, end not stated, kept

Experiments:
[1] = system: MEIS1 promoter; experiment: ChIP: MLL occupancy at MEIS1; assay type: cell-based; conditions: HA-tagged full-length MLL, 293T cells
How it was run: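 293T cells were transfected with HA-tagged full-length MLL, wild type or point mutant, for two days. ChIP was then run with the indicated antibodies. Quantitative PCR was done on ChIP-bound and input DNA at the MEIS1 promoter, with a MEIS1 3' genomic region for comparison.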

[2] = system: H3K4me3 peptide; experiment: NMR titration of PHD3 mutants with H3K4me3 peptide; assay type: binding; conditions: data not shown; for H3K4me3 binding of mutant (1H,15N HSQC): 0.2 mM 15N-labeled mutant PHD3, H3K4me3 12-mer peptide; for changes in 1H,15N HSQC spectra induced by H3K4me3 peptide: 0.2 mM 15N-labeled mutant PHD3
How it was run: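 PHD3 finger (residues 1565-1627, wild type or mutant) was expressed as a GST fusion in E. coli BL21(DE3) pLysS grown in 15NH4Cl minimal medium. It was affinity-purified, GST-cleaved, size-exclusion purified and held in 25 mM d11-Tris pH 6.8, 150 mM KCl, 10 mM deuterated DTT and 7% 2H2O. 12-mer histone tail peptides were added stepwise to 0.2 mM protein, and normalized chemical shift changes were tracked in 1H,15N HSQC spectra.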

[3] = system: histone H3 tail (H3K4me3); assay type: binding; conditions: mutant PHD3; pull-down, microarray and NMR
How it was run: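 GST-fused MLL PHD3 (residues 1565-1627), wild type or mutant, was expressed in E. coli BL21(DE3) pLysS and purified on glutathione resin. It was incubated with C-terminally biotinylated histone H3 tail peptides (residues 1-21) on streptavidin beads in 50 mM Tris pH 7.5, 150 mM NaCl, 0.05% NP-40. Beads were washed five times, and bound protein was detected by anti-GST western blot. GST-PHD3 without peptide served as control.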

[4] = MLL protein levels by western blot; assay type: cell-based; conditions: 293T cells, Fig. 3B

Row | Molecule | MEIS1 occupancy [1] | H3K4me3 binding of mutant (1H,15N HSQC) [2] | changes in 1H,15N HSQC spectra induced by H3K4me3 peptide [2] | ability to recognize H3K4me3 [3] | protein stability in vivo [4]
1 | B1 | also occupied the MEIS1 promoter |  |  |  | 
2 | B2 | also occupied the MEIS1 promoter | binding was essentially abolished | small to negligible changes | more severely compromised | 
3 | B3 |  | binding was essentially abolished | small to negligible changes | more severely compromised | 
4 | B4 | also occupied the MEIS1 promoter |  |  |  | 
5 | B5 |  |  |  | more severely compromised | reduced stability in vivo
